SMILES strings stand for the structures.

Sequence of CDK8/Cyclin C (P49336 whole entry): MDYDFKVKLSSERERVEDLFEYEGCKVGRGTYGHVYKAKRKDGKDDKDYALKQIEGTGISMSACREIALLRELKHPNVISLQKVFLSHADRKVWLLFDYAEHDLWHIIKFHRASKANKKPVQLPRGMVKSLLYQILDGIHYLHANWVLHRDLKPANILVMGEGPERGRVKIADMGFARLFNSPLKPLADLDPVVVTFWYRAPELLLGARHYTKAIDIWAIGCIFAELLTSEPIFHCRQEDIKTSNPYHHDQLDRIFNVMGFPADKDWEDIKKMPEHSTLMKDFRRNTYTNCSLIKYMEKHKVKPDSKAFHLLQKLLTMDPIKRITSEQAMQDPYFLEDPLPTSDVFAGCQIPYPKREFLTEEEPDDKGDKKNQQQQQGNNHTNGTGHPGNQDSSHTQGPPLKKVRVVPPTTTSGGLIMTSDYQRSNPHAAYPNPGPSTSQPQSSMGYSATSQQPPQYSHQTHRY
Sequence of CDK8/Cyclin C (P24863 whole entry, further chain): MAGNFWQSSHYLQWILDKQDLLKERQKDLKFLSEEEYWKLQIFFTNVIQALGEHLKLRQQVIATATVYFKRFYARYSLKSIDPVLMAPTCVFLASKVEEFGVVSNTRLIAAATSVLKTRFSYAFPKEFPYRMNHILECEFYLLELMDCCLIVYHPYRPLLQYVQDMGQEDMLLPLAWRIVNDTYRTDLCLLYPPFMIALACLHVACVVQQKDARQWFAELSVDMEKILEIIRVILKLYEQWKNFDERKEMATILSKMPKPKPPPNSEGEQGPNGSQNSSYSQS

One assay has as its target CDK8/Cyclin C (Homo sapiens) (UniProt P49336+P24863). Nature of the assay: Inhibition of Alexa fluor 647 labeled kinase tracer binding to human CDK8/cyclin C at 10 uM incubated for 1 hr by FRET based LanthaScreen Eu-Kinase binding assay relative to control. It is filed as protein-complex assay. In outline: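 Tagged CDK8/CyclinC (5 nM final) with biotin anti-His antibody and Eu-streptavidin; competitor at 10 μM; Alexa Fluor 647 tracer 236 (Kd 8 nM) at 10 nM final. Buffer: HEPES 50 mM pH 7.5, MgCl2 10 mM, EGTA 1 mM, Brij-35 0.01%. Incubated 1 h at room temperature. TR-FRET read with excitation at 337 nm and emission at 665/620 nm. Mean ± SEM of two independent experiments.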
Consider `O=C(Nc1ccncc1)c1ccncc1`, for which the inhibition was > 50%.

`COc1ccc(OC(=O)c2cccnc2)cc1`: the inhibition is > 50%.

Regarding `CCOc1ccc(C(=O)Oc2cccnc2)cc1`, the inhibition is > 50%.

Consider `c1ccc(COc2ccc(OCc3ccccn3)cc2)nc1`, for which the inhibition is > 50%.

Consider `COc1ccc(C(O)Cc2cccnc2)cc1` (stereo not drawn), for which the inhibition was > 50%.

`Cc1ccc(SC(C)C(=O)NCc2cccnc2)cc1` (stereo not drawn): the inhibition was > 50%.

A further assay has as its target CDK8/Cyclin C (Homo sapiens, UniProt P49336). Nature of the assay: Inhibition of Alexa fluor 647 labeled kinase tracer binding to human CDK8/cyclin C incubated for 1 hr by FRET based LanthaScreen Eu-Kinase binding assay. The class given is protein-complex assay.
As for `CCOc1ccc(C(=O)Oc2cnccc2-c2cnn(-c3ccccc3)c2)cc1`, the IC50 came to 6.4 nM.

Regarding `CCOc1ccc(C(=O)Oc2cncc(C3CCN(c4ccccc4)CC3)c2)cc1`, the IC50 was > 25000 nM.

For `CCOc1ccc(C(=O)Oc2cnccc2C2CCN(c3ccccc3)CC2)cc1`, the IC50 worked out at 144 nM.

For the compound `CCOc1ccc(C(=O)Oc2cncc(NC(=O)Nc3ccccc3)c2)cc1`, the IC50 was > 25000 nM.

For `CCOc1ccc(C(=O)Oc2cccnc2)cc1`, the IC50 is 377 nM.

As to `CCOc1ccc(C(=O)Oc2cncc(-c3cnn(-c4ccccc4)c3)c2)cc1`, the IC50 was > 25000 nM.

In turn, `CCOc1ccc(C(=O)Oc2cnccc2NC(=O)Nc2ccccc2)cc1` yielded an IC50 of 355 nM.

The record behind these values is ChEMBL document CHEMBL5108076, “Target-Focused Library Design by Pocket-Applied Computer Vision and Fragment Deep Generative Linking” (J Med Chem, 2022).
